In ChEMBL document CHEMBL1799953, “Backbone cyclic peptide inhibitors of protein kinase B (PKB/Akt)” (J Med Chem, 2011):
*1 amine or outer side, *2 acyl side, *3 side chain or, on linkers, in order; H or OH if unused. Where a SMILES comes first, the peptide text is derived from it. Bridges are numbered along the chain shown (N, C = ends). [ ]: non-standard residue; d: D form. N(6-aminohexyl)Gly = O=C(CN(CCCCCCN[*:3])[*:1])[*:2]; NGly(3-aminopropyl) = O=C(CN(CCCN[*:3])[*:1])[*:2]; N(2-Aminoethyl)Gly = O=C(CN(CCN[*:3])[*:1])[*:2]; Gly(N-(CH2)6NH2) = NCCCCCCNCC(=O)O; Gly(N-2-aminoethyl) = NCCNCC(=O)O; Gly(N(CH2)3NH2) = NCCCNCC(=O)O; hLeu = CC(C)CC[C@H](N)C(=O)O; Nva = CCC[C@H](N)C(=O)O; Dap = NC[C@H](N)C(=O)O; CO = O=C([*:1])[*:2]; Nlys = NCCCCNCC(=O)O

Legend:
[1] = target: T1, RAC-alpha serine/threonine-protein kinase (Homo sapiens, UniProt P31749); experiment: Inhibition of Akt using RPRTSSF peptide and [gamma32]ATP by cell-free radioactive assay
T1 sequence (P31749 whole entry): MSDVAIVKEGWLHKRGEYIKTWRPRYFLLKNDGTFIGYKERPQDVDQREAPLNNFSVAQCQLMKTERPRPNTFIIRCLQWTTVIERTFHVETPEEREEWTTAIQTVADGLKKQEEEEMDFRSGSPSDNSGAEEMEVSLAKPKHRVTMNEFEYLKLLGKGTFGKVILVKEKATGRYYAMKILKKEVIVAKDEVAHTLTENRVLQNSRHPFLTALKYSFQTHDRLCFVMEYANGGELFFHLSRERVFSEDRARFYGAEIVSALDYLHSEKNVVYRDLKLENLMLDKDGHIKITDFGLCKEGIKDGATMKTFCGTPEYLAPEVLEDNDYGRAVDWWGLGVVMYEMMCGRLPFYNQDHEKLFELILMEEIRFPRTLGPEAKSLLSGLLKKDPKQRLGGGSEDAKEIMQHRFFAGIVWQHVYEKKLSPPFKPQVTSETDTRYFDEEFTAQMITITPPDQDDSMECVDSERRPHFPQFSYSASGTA
How it was run: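 Same reaction: HisΔPHPKBEEEFlag (0.005 units), 50 mM Hepes pH 7.4, 0.1 mM EGTA, 0.1% 2-mercaptoethanol, 10 mM magnesium acetate, 3 μM RPRTSSF, 10 μM [γ32P]ATP. Peptide stock concentration determined by UV spectrophotometry; reference peptide run in every assay.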

[2] = target: T1, RAC-alpha serine/threonine-protein kinase; experiment: Inhibition of Akt using RPRTSSF peptide and [gamma32]ATP at 0.625 uM by cell-free radioactive assay relative to control

Row | Compound | IC50 [1] | inhibition [2]
1 | CCC[C@H](NC(=O)[C@H](CCCNC(=N)N)NC(=O)CN(CCCN)C(=O)[C@@H](N)CCCNC(=N)N)C(=O)N[C@@H](Cc1ccc(O)cc1)C(=O)N[C@@H](CN)C(=O)N[C@@H](CCC(C)C)C(=O)N(CCCN)CC(N)=O (H-R[Gly(N(CH2)3NH2)]R[Nva]Y[Dap][hLeu][Gly(N(CH2)3NH2)]-NH2) | 130 nM | 90%
2 | CCC[C@H](NC(=O)[C@H](CCCNC(=N)N)NC(=O)CN(CCCN)C(=O)[C@@H](N)CCCNC(=N)N)C(=O)N[C@@H](Cc1ccc(O)cc1)C(=O)N[C@@H](CN)C(=O)N[C@@H](CCC(C)C)C(=O)N(CCCCN)CC(N)=O (H-R[Gly(N(CH2)3NH2)]R[Nva]Y[Dap][hLeu][Nlys]-NH2) | 128 nM | 96%
3 | CCC[C@H](NC(=O)[C@H](CCCNC(=N)N)NC(=O)CN(CCN)C(=O)[C@@H](N)CCCNC(=N)N)C(=O)N[C@@H](Cc1ccc(O)cc1)C(=O)N[C@@H](CN)C(=O)N[C@@H](CCC(C)C)C(=O)N(CCCN)CC(N)=O (H-R[Gly(N-2-aminoethyl)]R[Nva]Y[Dap][hLeu][Gly(N(CH2)3NH2)]-NH2) | – | 76%
4 | CCC[C@H](NC(=O)[C@H](CCCNC(=N)N)NC(=O)CN(CCN)C(=O)[C@@H](N)CCCNC(=N)N)C(=O)N[C@@H](Cc1ccc(O)cc1)C(=O)N[C@@H](CN)C(=O)N[C@@H](CCC(C)C)C(=O)N(CCN)CC(N)=O (H-R[Gly(N-2-aminoethyl)]R[Nva]Y[Dap][hLeu][Gly(N-2-aminoethyl)]-NH2) | – | 57%
5 | CCC[C@H](NC(=O)[C@H](CCCNC(=N)N)NC(=O)CN(CCN)C(=O)[C@@H](N)CCCNC(=N)N)C(=O)N[C@@H](Cc1ccc(O)cc1)C(=O)N[C@@H](CN)C(=O)N[C@@H](CCC(C)C)C(=O)N(CCCCCCN)CC(N)=O (H-R[Gly(N-2-aminoethyl)]R[Nva]Y[Dap][hLeu][Gly(N-(CH2)6NH2)]-NH2) | – | 42%
6 | CCC[C@H](NC(=O)[C@H](CCCNC(=N)N)NC(=O)CN(CCN)C(=O)[C@@H](N)CCCNC(=N)N)C(=O)N[C@@H](Cc1ccc(O)cc1)C(=O)N[C@@H](CN)C(=O)N[C@@H](CCC(C)C)C(=O)N(CCCCN)CC(N)=O (H-R[Gly(N-2-aminoethyl)]R[Nva]Y[Dap][hLeu][Nlys]-NH2) | – | 84%
7 | CCC[C@H](NC(=O)[C@H](CCCNC(=N)N)NC(=O)CN(CCCCCCN)C(=O)[C@@H](N)CCCNC(=N)N)C(=O)N[C@@H](Cc1ccc(O)cc1)C(=O)N[C@@H](CN)C(=O)N[C@@H](CCC(C)C)C(=O)N(CCCN)CC(N)=O (H-R[Gly(N-(CH2)6NH2)]R[Nva]Y[Dap][hLeu][Gly(N(CH2)3NH2)]-NH2) | 110 nM | 87%
8 | CCC[C@H](NC(=O)[C@H](CCCNC(=N)N)NC(=O)CN(CCCCCCN)C(=O)[C@@H](N)CCCNC(=N)N)C(=O)N[C@@H](Cc1ccc(O)cc1)C(=O)N[C@@H](CN)C(=O)N[C@@H](CCC(C)C)C(=O)N(CCN)CC(N)=O (H-R[Gly(N-(CH2)6NH2)]R[Nva]Y[Dap][hLeu][Gly(N-2-aminoethyl)]-NH2) | – | 83%
9 | CCC[C@H](NC(=O)[C@H](CCCNC(=N)N)NC(=O)CN(CCCCCCN)C(=O)[C@@H](N)CCCNC(=N)N)C(=O)N[C@@H](Cc1ccc(O)cc1)C(=O)N[C@@H](CN)C(=O)N[C@@H](CCC(C)C)C(=O)N(CCCCCCN)CC(N)=O (H-R[Gly(N-(CH2)6NH2)]R[Nva]Y[Dap][hLeu][Gly(N-(CH2)6NH2)]-NH2) | – | 57%
10 | CCC[C@H](NC(=O)[C@H](CCCNC(=N)N)NC(=O)CN(CCCCCCN)C(=O)[C@@H](N)CCCNC(=N)N)C(=O)N[C@@H](Cc1ccc(O)cc1)C(=O)N[C@@H](CN)C(=O)N[C@@H](CCC(C)C)C(=O)N(CCCCN)CC(N)=O (H-R[Gly(N-(CH2)6NH2)]R[Nva]Y[Dap][hLeu][Nlys]-NH2) | – | 88%
11 | CCC[C@H](NC(=O)[C@H](CCCNC(=N)N)NC(=O)CN(CCCCN)C(=O)[C@@H](N)CCCNC(=N)N)C(=O)N[C@@H](Cc1ccc(O)cc1)C(=O)N[C@@H](CN)C(=O)N[C@@H](CCC(C)C)C(=O)N(CCCN)CC(N)=O (H-R[Nlys]R[Nva]Y[Dap][hLeu][Gly(N(CH2)3NH2)]-NH2) | 150 nM | 91%
12 | CCC[C@H](NC(=O)[C@H](CCCNC(=N)N)NC(=O)CN(CCCCN)C(=O)[C@@H](N)CCCNC(=N)N)C(=O)N[C@@H](Cc1ccc(O)cc1)C(=O)N[C@@H](CN)C(=O)N[C@@H](CCC(C)C)C(=O)N(CCN)CC(N)=O (H-R[Nlys]R[Nva]Y[Dap][hLeu][Gly(N-2-aminoethyl)]-NH2) | – | 84%
13 | CCC[C@H](NC(=O)[C@H](CCCNC(=N)N)NC(=O)CN(CCCCN)C(=O)[C@@H](N)CCCNC(=N)N)C(=O)N[C@@H](Cc1ccc(O)cc1)C(=O)N[C@@H](CN)C(=O)N[C@@H](CCC(C)C)C(=O)N(CCCCCCN)CC(N)=O (H-R[Nlys]R[Nva]Y[Dap][hLeu][Gly(N-(CH2)6NH2)]-NH2) | – | 60%
14 | CCC[C@H](NC(=O)[C@H](CCCNC(=N)N)NC(=O)CN(CCCCN)C(=O)[C@@H](N)CCCNC(=N)N)C(=O)N[C@@H](Cc1ccc(O)cc1)C(=O)N[C@@H](CN)C(=O)N[C@@H](CCC(C)C)C(=O)N(CCCCN)CC(N)=O (H-R[Nlys]R[Nva]Y[Dap][hLeu][Nlys]-NH2) | 130 nM | 91%
15 | CCC[C@@H]1NC(=O)[C@H](CCCNC(=N)N)NC(=O)CNCCNC(=O)NCCN(CC(N)=O)C(=O)[C@H](CCC(C)C)NC(=O)[C@H](CN)NC(=O)[C@H](Cc2ccc(O)cc2)NC1=O (H-[N(2-Aminoethyl)Gly]R[Nva]Y[Dap][hLeu][N(2-Aminoethyl)Gly]-NH2; linker 1-7 via CO) | 390 nM | 64%
16 | CCC[C@@H]1NC(=O)[C@H](CCCNC(=N)N)NC(=O)CNCCCCCCNC(=O)NCCN(CC(N)=O)C(=O)[C@H](CCC(C)C)NC(=O)[C@H](CN)NC(=O)[C@H](Cc2ccc(O)cc2)NC1=O (H-[N(6-aminohexyl)Gly]R[Nva]Y[Dap][hLeu][N(2-Aminoethyl)Gly]-NH2; linker 1-7 via CO) | – | 26%
17 | CCC[C@@H]1NC(=O)[C@H](CCCNC(=N)N)NC(=O)CNCCCNC(=O)NCCN(CC(N)=O)C(=O)[C@H](CCC(C)C)NC(=O)[C@H](CN)NC(=O)[C@H](Cc2ccc(O)cc2)NC1=O (H-[NGly(3-aminopropyl)]R[Nva]Y[Dap][hLeu][N(2-Aminoethyl)Gly]-NH2; linker 1-7 via CO) | 240 nM | 84%
18 | CCC[C@@H]1NC(=O)[C@H](CCCNC(=N)N)NC(=O)CNCCCCNC(=O)NCCN(CC(N)=O)C(=O)[C@H](CCC(C)C)NC(=O)[C@H](CN)NC(=O)[C@H](Cc2ccc(O)cc2)NC1=O (H-[Nlys]R[Nva]Y[Dap][hLeu][N(2-Aminoethyl)Gly]-NH2; linker 1-7 via CO) | – | 32%
